Source: ChEMBL document CHEMBL5523695, “Discovery of small molecule benzothiazole and indole derivatives tackling tau 2N4R and α-synuclein fibrils” (Bioorg Med Chem, 2024)
Active and inactive are the calls of the source. The calls are words filed in the database; no cut-off is given here.

How the values were obtained:
[1] = target: Alpha-synuclein (Homo sapiens) (UniProt P37840); experiment: Inhibition of recombinant alpha-Synuclein (unknown origin) aggregation assessed as reduction in fluorescence intensity by measuring residual activity at 100 uM measured every 20 mins for 40 to 70 hrs by Thioflavin T based fluorescence analysis relative to control; conditions: time 40-70 hrs
In short: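 Recombinant α-syn (2 μM final) in 10 mM PBS pH 7.4 with 0.5 mM SDS and 300 mM NaCl. Compound at 100 μM final, ThT 20 μM, one borosilicate bead per well. Read at 37 °C every 20 min after 10 s shaking, ex 440/em 485 nm, for 40–70 h. Background was ThT plus 0.25 % DMSO without protein. Plateau fluorescence expressed as % of control, triplicates, mean ± SEM.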

[2] = target: Alpha-synuclein (Homo sapiens) (UniProt P37840); experiment: Inhibition of recombinant alpha-Synuclein (unknown origin) aggregation assessed as reduction in oligomer formation at compound-protein ratio of 1:0.6 incubated for 10 mins in presence of 53W light exposure for 1 sec by PICUP assay
In short: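 α-Syn (60 μM) in 10 mM phosphate buffer was cross-linked with Ru(bpy)3 (300 μM) and ammonium persulfate (6 mM), compound at 50, 100 or 200 μM. Light from a 53 W incandescent bulb for 1 s. Laemmli/2-mercaptoethanol added, then 95 °C for 10 min. Samples run on 16 % SDS-PAGE with Coomassie stain; oligomer bands at 35–40 kDa assessed. Controls lacked light or Ru(bpy)3.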

[3] = target: T1, Microtubule-associated protein tau (Homo sapiens, UniProt P10636); experiment: Inhibition of unfolded tau 2N4R (unknown origin) aggregation expressed in Escherichia coli Rosetta BL21 cells assessed as reduction in short and fine needle like fibrils at 100 uM measured after 72 hrs by TEM analysis
In short: (§1)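 Recombinant tau 2N4R (6 μM) incubated with compound at 100 μM, or 0.25 % DMSO, in 10 mM PBS pH 7.4 for 72 h at 37 °C. Placed on Formvar-carbon copper grids for 1 min, rinsed, and negatively stained with 1 % uranyl acetate. TEM at 40k magnification, 100 kV.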

[4] = target: T1, Microtubule-associated protein tau; experiment: Inhibition of unfolded tau 2N4R (unknown origin) aggregation expressed in Escherichia coli Rosetta BL21 cells assessed as appearance of rounded structures at 100 uM measured after 72 hrs by TEM analysis; in short: as §1
[5] = target: T1, Microtubule-associated protein tau; experiment: Inhibition of unfolded tau 2N4R (unknown origin) aggregation expressed in Escherichia coli Rosetta BL21 cells assessed as reduction in protein fibril formation at 100 uM measured after 72 hrs by TEM analysis; in short: as §1
[6] = (§2) Cytotoxicity against human M17D cells expressing doxycyclin-inducible alpha-syn-S3K::YFP inclusion-prone fusion protein assessed as reduction in cell confluency at 20 to 40 uM treated with compound starting from 24 hrs post plating followed by doxycyclin addition at 48 hrs and measured 96 hrs post plating by Incucyte-based analysis; type: toxicity; conditions: 72 h, dose 20-40 µM
In short: (§3)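 Dox-inducible M17D-TR/αS-3K::YFP neuroblastoma cells seeded at 30,000 per well. Compound added 24 h after plating at 1.25–40 μM, with 0.1 % DMSO as vehicle. Dox at 1 μg/mL final was added at 48 h. At 96 h, Incucyte imaging gave confluence fold change vs vehicle. N = 2 independent experiments, 6–12 wells total. Mean ± SD, one-way ANOVA with Dunnett's test.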

[7] = as §2, with “<20” for “20 to 40”; type: toxicity; conditions: 72 h; in short: as §3
[8] = target: Alpha-synuclein (Homo sapiens) (UniProt P37840); experiment: Inhibition of recombinant alpha-Synuclein (unknown origin) aggregation assessed as reduction in protein fibril formation at 100 uM measured after 68 hrs by TEM analysis
In short: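 α-Syn (2 μM) samples taken from the ThT kinetic runs after about 68 h at 37 °C, compound at 100 μM, vehicle 0.25 % DMSO. Applied to Formvar-carbon copper grids for 1 min, washed, and stained with 1 % uranyl acetate for 1 min. Imaged by TEM at 40k magnification, 100 kV.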

[9] = target: Alpha-synuclein (Homo sapiens) (UniProt P37840); experiment: as §2, with “Inhibition of alpha-syn inclusion formation in” for “Cytotoxicity against”, “inclusions” for “cell confluency at 20 to 40 uM”; type: cell-based; conditions: time 72.0 hrs
In short: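 M17D-TR/αS-3K::YFP cells seeded at 30,000 per well and dosed 24 h post-plating at 1.25–40 μM (vehicle 0.1 % DMSO). Transgene induced at 48 h with dox at 1 μg/mL final. At 96 h, Incucyte analysis of punctate YFP inclusions, expressed as fold change vs DMSO. Two independent experiments, 6–12 wells total, mean ± SD, Dunnett's post-hoc test.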

[10] = target: T1, Microtubule-associated protein tau; experiment: Inhibition of unfolded tau 2N4R (unknown origin) aggregation expressed in Escherichia coli Rosetta BL21 cells assessed as reduction in formation of large dense accumulation of tau fibrils at 100 uM measured after 72 hrs by TEM analysis; in short: as §1
[11] = target: T1, Microtubule-associated protein tau; experiment: Inhibition of human tau 0N4R aggregation expressed in Escherichia coli Rosetta BL21 cells assessed as reduction in oligomer formation at 50 to 200 uM incubated for 10 mins in presence of 53W light exposure for 60 sec by PICUP assay; conditions: dose 50-200 µM
In short: (§4)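 Tau 2N4R or 0N4R, expressed in-house from a pET30a construct in E. coli Rosetta BL21 and purified by heat step plus SP cation exchange, used at 10 μM in 10 mM phosphate buffer. Compound at 50, 100 and 200 μM. Ru(bpy)3 at 300 μM and APS at 6 mM, 60 s light exposure. Samples boiled at 95 °C for 10 min in reducing Laemmli buffer, then 16 % SDS-PAGE with Coomassie.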

[12] = target: T1, Microtubule-associated protein tau; experiment: Inhibition of tau 2N4R (unknown origin) aggregation expressed in Escherichia coli Rosetta BL21 cells assessed as reduction in oligomer formation at 50 to 200 uM incubated for 10 mins in presence of 53W light exposure for 60 sec by PICUP assay; conditions: dose 50-200 µM; in short: as §4
[13] = target: Alpha-synuclein (Homo sapiens) (UniProt P37840); experiment: Inhibition of recombinant alpha-Synuclein (unknown origin) aggregation assessed as reduction in fluorescence intensity measured every 20 mins for 40 to 70 hrs by Thioflavin T based fluorescence analysis; conditions: dose 3.125-25 µM, time 40-70 hrs

T1 sequence (P10636 whole entry): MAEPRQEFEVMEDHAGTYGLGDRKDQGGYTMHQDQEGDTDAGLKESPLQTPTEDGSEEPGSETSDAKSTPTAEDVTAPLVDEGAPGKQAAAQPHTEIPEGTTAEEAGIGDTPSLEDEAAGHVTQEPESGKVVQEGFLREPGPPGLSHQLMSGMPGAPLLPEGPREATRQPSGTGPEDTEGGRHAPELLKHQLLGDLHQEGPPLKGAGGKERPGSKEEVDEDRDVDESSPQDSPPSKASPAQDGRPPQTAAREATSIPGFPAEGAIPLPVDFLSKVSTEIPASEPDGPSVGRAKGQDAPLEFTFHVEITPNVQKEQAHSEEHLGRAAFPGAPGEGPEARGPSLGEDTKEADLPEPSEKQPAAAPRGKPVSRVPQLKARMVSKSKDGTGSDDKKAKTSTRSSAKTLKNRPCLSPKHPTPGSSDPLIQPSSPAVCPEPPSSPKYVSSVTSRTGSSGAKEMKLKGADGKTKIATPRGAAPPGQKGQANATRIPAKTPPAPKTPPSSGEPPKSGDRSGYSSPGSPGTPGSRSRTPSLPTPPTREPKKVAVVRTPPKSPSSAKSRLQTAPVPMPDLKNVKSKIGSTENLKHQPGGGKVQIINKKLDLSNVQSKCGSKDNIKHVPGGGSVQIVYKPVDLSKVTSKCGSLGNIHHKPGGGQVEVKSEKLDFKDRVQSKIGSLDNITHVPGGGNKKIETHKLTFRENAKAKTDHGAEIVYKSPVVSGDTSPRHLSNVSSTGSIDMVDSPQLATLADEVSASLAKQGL

Activity [1] [%]	SMILES	also measured
84.7	COc1cccc2sc(NC(=O)c3cccc(C(F)(F)F)c3)nc12	
40.3	O=C(Nc1ccc2[nH]ccc2c1)Nc1ccccc1I	
137	COc1cccc2sc(NC(=O)c3ccccc3I)nc12	
97.6	O=[N+]([O-])c1ccc(S(=O)(=O)Nc2ccc3[nH]ccc3c2)cc1	
102	COc1cccc2sc(NC(=O)c3ccccc3[N+](=O)[O-])nc12	
> 200	COc1cccc2sc(NC(=O)Nc3ccccc3F)nc12	
128	COc1cccc2sc(NC(=O)c3ccc(F)cc3F)nc12	
40.3	COc1cccc2sc(NS(=O)(=O)c3ccc(Cl)cc3)nc12	
39.3	COc1cccc2sc(NS(=O)(=O)c3cc(Cl)cc(Cl)c3)nc12	
64.9	COc1cccc2sc(NS(=O)(=O)c3ccccc3F)nc12	
41.6	COc1cccc2sc(NC(=O)Nc3cccs3)nc12	
74.8	O=S(=O)(Nc1cccc2[nH]ccc12)c1ccccc1I	
40.1	COc1cccc2sc(NS(=O)(=O)c3cccc([N+](=O)[O-])c3)nc12	
173	COc1cccc2sc(NC(=O)Nc3ccc(Cl)cc3)nc12	
> 200	COc1cccc2sc(NC(=O)Nc3cccc(C(F)(F)F)c3)nc12	
104	O=S(=O)(Nc1ccc2cc[nH]c2c1)c1ccccc1I	
42.8	COc1cccc2sc(NS(=O)(=O)c3ccc(I)cc3)nc12	
74.6	COc1cccc2sc(NS(=O)(=O)c3ccccc3)nc12	
184	COc1cccc2sc(NC(=O)Nc3ccc(F)cc3F)nc12	
170	COc1cccc2sc(NC(=O)Nc3ccc(Br)cc3)nc12	

Activity [1] [%]	SMILES	also measured
137	COc1cccc2sc(NC(=O)c3ccccc3C)nc12	
83.4	O=C(Nc1ccc2cc[nH]c2c1)Nc1ccccc1I	
145	COc1cccc2sc(NC(=O)Nc3ccc(F)cc3)nc12	
38.3	O=C(Nc1ccccc1I)Nc1cccc2[nH]ccc12	
79	COc1cccc2sc(NC(=O)Nc3ccc([N+](=O)[O-])cc3)nc12	
41.6	COc1cccc2sc(NS(=O)(=O)c3cccs3)nc12	
262	COc1cccc2sc(NC(=O)c3ccccc3Cl)nc12	
103	COc1cccc2sc(NC(=O)c3ccc(F)cc3)nc12	
53.8	COc1cccc2sc(NS(=O)(=O)c3ccc(C(F)(F)F)cc3)nc12	
70.4	COc1cccc2sc(NS(=O)(=O)c3ccc(F)cc3)nc12	
79.3	COc1ccccc1S(=O)(=O)Nc1nc2c(OC)cccc2s1	
148	COc1cccc2sc(NC(=O)Nc3ccccc3C)nc12	
48.1	COc1cccc2sc(NC(=O)c3cccc([N+](=O)[O-])c3)nc12	
199	COc1ccccc1NC(=O)Nc1nc2c(OC)cccc2s1	
> 200	COc1cccc2sc(NC(=O)c3ccc(Br)cc3)nc12	
116	COc1cccc2sc(NC(=O)c3ccc(C(F)(F)F)cc3)nc12	
83.9	O=[N+]([O-])c1ccc(S(=O)(=O)Nc2cccc3[nH]ccc23)cc1	
141	COc1cccc2sc(NC(=O)Nc3ccc(I)cc3)nc12	
94.8	COc1cccc2sc(NC(=O)Nc3ccc(C(F)(F)F)cc3)nc12	
78.1	COc1cccc2sc(NC(=O)Nc3cccc([N+](=O)[O-])c3)nc12	

The remaining lines, values behind:

SMILES	Activity [1] [%]	also measured
COc1cccc2sc(NS(=O)(=O)c3ccccc3C)nc12	32.7	
COc1cccc2sc(NS(=O)(=O)c3ccccc3[N+](=O)[O-])nc12	41	
COc1cccc2sc(NC(=O)c3ccccc3F)nc12	98.7	
COc1cccc2sc(NC(=O)Nc3ccccc3I)nc12	125	
COc1cccc2sc(NS(=O)(=O)c3ccccc3Cl)nc12	19.3	
COc1cccc2sc(NS(=O)(=O)c3ccc([N+](=O)[O-])cc3)nc12	9.5	inhibition [2]: inactive
O=[N+]([O-])c1ccc(S(=O)(=O)Nc2ccc3cc[nH]c3c2)cc1	63.5	
COc1cccc2sc(NC(=O)Nc3ccccc3[N+](=O)[O-])nc12	64.4	
COc1cccc2sc(NC(=O)Nc3cc(Cl)cc(Cl)c3)nc12	> 200	
COc1cccc2sc(NS(=O)(=O)c3ccc(C#N)cc3)nc12	46.1	
COc1cccc2sc(NS(=O)(=O)c3cccc(C(F)(F)F)c3)nc12	56	
COc1cccc2sc(NC(=O)Nc3ccccc3)nc12	130	
COc1cccc2sc(NC(=O)c3ccccc3)nc12	107	
COc1cccc2sc(NC(=O)c3ccc(Cl)cc3)nc12	116	
COc1cccc2sc(NC(=O)c3cc(Cl)cc(Cl)c3)nc12	95.4	
COc1cccc2sc(NC(=O)c3cccs3)nc12	86.6	
O=C(Nc1ccc([N+](=O)[O-])cc1)Nc1ccc2[nH]ccc2c1	2.9	inhibition [3]: Active; inhibition [4]: Active; inhibition [5]: Active; Activity [6]: Toxic; Activity [7]: Non-Toxic; inhibition [8]: Active; inhibition [9]: Active; inhibition [10]: Active; inhibition [11]: inactive; inhibition [12]: inactive
COc1cccc2sc(NC(=O)Nc3ccc(C#N)cc3)nc12	> 200	
COc1cccc2sc(NC(=O)c3ccc(C#N)cc3)nc12	128	
O=C(Nc1ccc([N+](=O)[O-])cc1)Nc1cccc2[nH]ccc12	4	inhibition [3]: Active; inhibition [4]: Active; inhibition [5]: Active; Activity [6]: Toxic; Activity [7]: Non-Toxic; inhibition [2]: Active; inhibition [8]: Active; inhibition [9]: Active; inhibition [10]: Active; inhibition [13]: Dose-Dependent Effect; inhibition [11]: inactive; inhibition [12]: inactive
COc1ccccc1C(=O)Nc1nc2c(OC)cccc2s1	182	
COc1cccc2sc(NC(=O)c3ccc([N+](=O)[O-])cc3)nc12	45.4	
COc1cccc2sc(NS(=O)(=O)c3ccc(Br)cc3)nc12	43.1	
COc1cccc2sc(NS(=O)(=O)c3ccc(F)cc3F)nc12	87.9	
O=S(=O)(Nc1ccc2[nH]ccc2c1)c1ccccc1I	59.7	
COc1cccc2sc(NC(=O)c3ccc(I)cc3)nc12	> 200	
COc1cccc2sc(NS(=O)(=O)c3ccccc3I)nc12	5.8	inhibition [2]: inactive
